Most compounds without a hit are left out; they make up all but 3.8% or so of the library.
MPTP block: blocks calcium-induced mitochondrial swelling; isolated mouse mitochondria, Ca2+ swelling absorbance, 30 min; inhibition, % at 10 µM; 360,000 tested, 1.4% active;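 active = inhibition of 50% or more, scaled per plate between neutral and stimulator controls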
Granule exo inh: lytic granule exocytosis inhibition | TALL-104 LAMP-1 surface exposure, flow cytometry; cells stimulated with thapsigargin and PMA | inhibition, % at 10 µM | 360,000 tested, 0.66% active | AID 651702;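 active = inhibition above about 55%, limit read from the data; inconclusive = no clear call, values can overlap the other calls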
V-ATPase pH: regulators of yeast V-ATPase proton transport; AID 504577; S. cerevisiae, pHLuorin cytosolic pH fluorescence; response, % at 10 µM; 350,000 tested, 0.37% active; in the data active = response mostly above about 7.3%, no sharp cut-off; inactive = mostly below about 5.4%; also: actives read high
T cell modulator: T cell immune modulators affecting CD8 T cell-vesicle binding; 2C CD8+ T cell-vesicle binding, flow cytometry; stronger effect = lower value; response (vesicle binding), % at 7 µM; 330,000 tested, 0.068% active; AID 2052;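 active = response, share of CD8 T cells binding vesicles, and their 90th percentile fluorescence all below set limits, cut at about 80% in these data, passing the limit was not always enough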;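 also: values below 100% mean blocked vesicle binding to the CD8+ T cells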
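Assay system – 2C mouse CD8+ T cells · Also added – QL9-loaded Drosophila micro-vesicles · Timing – Cell–vesicle co-incubation 1.5 h at 37 °C, staining 20 min on ice · Signal – flow cytometry of vesicle-bound cells · Measure – percent CD8+ FL2 mean versus row control · Controls – Peptide-free naked vesicles (low) and QL9 vesicles with 0.7% DMSO vehicle (high)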
B2AR ag: human beta-2 adrenergic receptor agonism by FAP; P07550; Am2.2-beta2AR cells, FAP receptor internalization, flow cytometry; response, % (concentration not given with the values); 340,000 tested, 0.43% active; AID 504454;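 active = response above a set limit, near 3 SD of response in nonfluorescent compounds, cut at about 42% in these data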
Target sequence (P07550 whole entry, looked up): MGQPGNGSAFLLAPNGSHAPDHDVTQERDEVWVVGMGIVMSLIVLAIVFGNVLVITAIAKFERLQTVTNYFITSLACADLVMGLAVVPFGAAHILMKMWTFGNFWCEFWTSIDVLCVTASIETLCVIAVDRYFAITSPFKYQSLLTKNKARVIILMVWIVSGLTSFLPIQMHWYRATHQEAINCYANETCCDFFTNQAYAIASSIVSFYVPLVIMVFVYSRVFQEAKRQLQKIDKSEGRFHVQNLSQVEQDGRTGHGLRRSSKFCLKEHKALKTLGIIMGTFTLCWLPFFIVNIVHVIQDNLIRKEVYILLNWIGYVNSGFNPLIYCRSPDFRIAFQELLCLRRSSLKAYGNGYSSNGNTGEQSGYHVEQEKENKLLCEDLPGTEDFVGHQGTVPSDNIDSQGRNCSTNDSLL
rCAG RNA binder: r(CAG) repeat RNA binding | TO-PRO-1 dye displacement fluorescence | inhibition, % at 3 µM | 370,000 tested, 1.3% active;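 active = inhibition above the plate cutoff, the mean of all test compounds on that plate plus 3 SD, cut at about 35% in these data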;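 also: higher means more dye released from RNA so lower well fluorescence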
MPTP counter: membrane potential counter-screen of mitochondrial pore inhibitors; shares compounds with MPTP block; isolated mitochondria, Rhodamine 123 fluorescence; inhibition, % at 10 µM; 5,000 tested, 78% active; AID 624504; in the data active = inhibition above about 22%
MPTP abs DR: MPTP inhibition, dose response swelling confirmation | isolated mitochondria swelling, absorbance | AID 651561 | 780 tested, 58% active | IC50, µM | shares compounds with MPTP block; in the data active = IC50 below about 20 µM
MPTP counter DR: MPTP inhibitor counter-screen activity, dose response | AID 651564 | IC50, µM | isolated mitochondria counterscreen, fluorescence read-out | shares compounds with MPTP block | 780 tested, 49% active; in the data active = IC50 below about 80 µM
Of the large screens only hits and unclear results are named; the others gave an inactive call (follow-up assays come after a bar, where shown).

COc1ccccc1N1CCN(C(=O)c2ccoc2C)CC1	MPTP block 78 | MPTP counter inactive | MPTP abs DR inactive | MPTP counter DR inactive
CCc1ccc(/C(C)=N\Nc2ccc([N+](=O)[O-])cc2)cc1	MPTP block 58 | MPTP counter 51
Cc1ccc(SCCC(=O)N/N=C/c2ccccc2O)cc1	MPTP block 52 | MPTP counter 45
Nn1c(SCC(=O)NC2CCCCC2)nnc1-c1n[nH]c2c1CCC2	none (no result: MPTP block, Granule exo inh, V-ATPase pH, T cell modulator, B2AR ag)
Clc1cccc(/C(Cc2nc3ccccc3[nH]2)=N\Nc2ccccc2)c1	MPTP block 97 | MPTP counter 62
O=C(Nc1ccc(-c2ccc([N+](=O)[O-])cc2)cc1)c1ccccc1F	none
CSc1nc2ccc(NS(=O)(=O)c3ccc(Cl)s3)cc2s1	MPTP block 87 | MPTP counter 77
O=C1COc2ccc(-c3csc(=Nc4ccc(OC(F)F)cc4)n3CC3CCCO3)cc2N1 (configuration not stated)	none
CCOc1ccc(S(=O)(=O)N(C)CC(=O)NCc2ccco2)cc1	none
Cc1ccc(C(=O)Cn2c(=N)n(N)c3ccccc32)cc1	none
Cc1nc2ccc(NS(=O)(=O)c3ccc(Br)cc3)cc2s1	MPTP block 81 | MPTP counter 99
Cn1nc(C(C)(C)C)cc1C(=O)NCc1ccc2c(c1)OCO2	MPTP block 101 | MPTP counter 105
CCOC(=O)[C@@]12CCCC3=C1N(CCC3)C(=O)[C@H]2CC(=O)NCC12CC3CC(CC(C3)C1)C2	none (no result: MPTP block, Granule exo inh, V-ATPase pH, T cell modulator, B2AR ag)
CCOc1ccc(-c2nc(-c3cccnc3)no2)cc1	none
Cc1cc2nc3ccc(=[N+](C)C)cc-3sc2cc1N	MPTP block 63 (no result: T cell modulator, rCAG RNA binder) | MPTP counter 37
Cn1nc(-c2ccccc2)cc1NC(=O)Nc1ccc(C(C)(C)C)cc1	MPTP block 70 | MPTP counter 74
CCCC[C@@H]1C(=O)N2N=C(c3ccccc3)c3ccccc3[C@H]2N2N=C(c3ccccc3)c3ccccc3[C@@H]12	none (no result: MPTP block, Granule exo inh, V-ATPase pH, T cell modulator, B2AR ag)
Cc1ccc(OCc2cc(C(=O)N3CCC(Oc4cccnc4)CC3)no2)cc1C	MPTP block 91 | MPTP counter 89
Cc1ccc(NS(=O)(=O)c2ccc(C(=O)NC3CCN(Cc4ccccc4)CC3)cc2)cc1	MPTP block 60 | MPTP counter 22
COc1ccc(NC(=O)NC23CC4(C)CC(C)(CC(C)(C4)C2)C3)cc1OC	MPTP block 76 | MPTP counter 51
Cc1ccc(NC(=O)C2CCCC2)cc1Cl	none
CC(C)(C)NC(=O)C(c1ccncc1)n1c(=O)c(-c2ccco2)nc2ccccc21 (configuration not stated)	none (no result: V-ATPase pH, T cell modulator, B2AR ag)
CCOC(=O)CC[C@H]1CC[C@]2(CCCN(C(=O)c3ccc4ccccc4n3)C2)O1	none (no result: MPTP block, Granule exo inh, V-ATPase pH, T cell modulator, B2AR ag)
COCCCN(C(=S)Nc1cc(Cl)cc(Cl)c1)C(C)c1ccncc1 (configuration not stated)	MPTP block 93 | MPTP counter 99
C#CCN1CC(N(C)CCOC(=O)c2occ3ccccc23)CS1(=O)=O (configuration not stated)	none (no result: MPTP block, Granule exo inh, V-ATPase pH, T cell modulator, B2AR ag)
COC(=O)c1sccc1N/N=C/c1cccc(Oc2ccccc2)c1	MPTP block 64 | MPTP counter inactive | MPTP abs DR inactive | MPTP counter DR inactive
Cc1nn(-c2ccccc2)c(Cl)c1/C=C1\SC(=S)N(CCCCCC(=O)O)C1=O	none
O=C(CSc1nnc(-c2ccc(Cl)cc2)n1-c1ccccc1)Nc1ccc2c(c1)OCCO2	none (no result: MPTP block, Granule exo inh, V-ATPase pH, T cell modulator, B2AR ag)
CC(/C=C1\SC(=S)N(CCCC(=O)Nc2ccc(C(=O)O)c(O)c2)C1=O)=C\c1ccccc1	none (no result: MPTP block, Granule exo inh, V-ATPase pH, B2AR ag, rCAG RNA binder)
CN(Cc1ccc(F)cc1)C(=O)CN1C(=O)C2(OCCCO2)c2ccccc21	none (no result: MPTP block, Granule exo inh, V-ATPase pH, T cell modulator, B2AR ag)
COc1ccc(CNCC(O)(c2ccc(F)cc2)c2ccc(F)cc2)cc1	MPTP block 73 | MPTP counter inactive | MPTP abs DR 6.6 | MPTP counter DR 20
COC(=O)C(C[N+](=O)[O-])C1=C(O)CC(C)(C)CC1=O (configuration not stated)	none (no result: MPTP block, Granule exo inh, V-ATPase pH, T cell modulator, B2AR ag)
COc1ccc(C(C(=O)N(C)C2CCCC2)N(Cc2ccc(F)cc2)C(=O)c2cc(C)[nH]n2)cc1OC (configuration not stated)	none (no result: MPTP block, Granule exo inh, V-ATPase pH, T cell modulator, B2AR ag)
Cc1csc2c(N3CCN(C(=O)Nc4ccc(OC(F)(F)F)cc4)CC3)ncnc12	MPTP block 88.8 | MPTP counter 72.4
COc1ccc(C(=O)Nc2ccc(Cl)c(S(=O)(=O)Nc3ccccc3OC)c2)cc1	MPTP block 54.9 | MPTP counter 70.0
Cc1cc(Cl)ccc1NC(=S)NCCC(c1ccccc1)c1ccccc1	MPTP block 100 | MPTP counter 97
O=C(Nc1cc(Cl)ccc1O)c1snnc1-c1ccccc1	MPTP block 94 | MPTP counter 91
CC(C)(C)c1ccc(C(=O)C2CCCN(C(=O)c3ccccn3)C2)cc1 (configuration not stated)	MPTP block 70 (no result: T cell modulator) | MPTP counter 93
Fc1cccc(NC(=S)NCc2ccc(Cl)cc2)c1	MPTP block 96 | MPTP counter 89
COC(=O)C1=C(O)/C(=C/c2cccc(OC)c2O)N=C1C	none
Cc1ccc(-c2c(C(=O)NCC(C)C)oc(=O)c3ccccc23)cc1	none (no result: MPTP block, Granule exo inh, V-ATPase pH, T cell modulator, B2AR ag)
COCCCN1C(=O)[C@H](CC(=O)NCc2cccc3ccccc23)[C@]2(C(=O)OC)CCCCC=C12	none (no result: MPTP block, Granule exo inh, V-ATPase pH, T cell modulator, B2AR ag)
Cn1nc(-c2ccc(Cl)cc2)cc1NC(=O)Nc1ccccc1	MPTP block 70 | MPTP counter 69
CCc1c(C)sc(NC(=O)Cn2nc(C(F)(F)F)c3c2CCCC3)c1C#N	MPTP block 65 | MPTP counter 77
COc1ccccc1N=c1scc(-c2ccc3c(c2)NC(=O)CO3)n1CC1CCCO1 (configuration not stated)	MPTP block 63.8 | MPTP counter inactive | MPTP abs DR inactive | MPTP counter DR 41.2
COc1nc(OC)nc(N2CCC(C(=O)NCc3cccc(OC)c3OC)CC2)n1	none (no result: MPTP block, Granule exo inh, V-ATPase pH, T cell modulator, B2AR ag)
Cc1ccc(NC(=S)NC(C)CCc2ccccc2)cc1C (configuration not stated)	MPTP block 86 | MPTP counter 97
Fc1ccc2nc(Nc3nc4c(F)cccc4s3)sc2c1	MPTP block 96 | MPTP counter 46
Cc1nc(NCCc2ccccc2)c2oc3ccccc3c2n1	MPTP block 97 | MPTP counter 75
